Molecules are shown by their SMILES. Where a SMILES comes first, the peptide text is derived from it. [ ]: non-standard residue; d: D form. Bip = N[C@@H](Cc1ccc(-c2ccccc2)cc1)C(=O)O; 1Nal = N[C@@H](Cc1cccc2ccccc12)C(=O)O

Experiment [1] has as its target T1, Pituitary adenylate cyclase-activating polypeptide type I receptor (Homo sapiens, UniProt P41586). Kind of experiment: Agonist activity at human recombinant PAC1 receptor expressed in CHO cells assessed as PACAP38-induced calcium mobilization by FLIPR assay. Format: functional, cell-based. The gist of the method:
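CHO cells stably expressing recombinant human PAC1, plated 24 h before assay, loaded with fluo-4 AM for 60 min at 37 °C in the dark, then rinsed into HBSS for 15 min at 37 °C. EC50 and efficacy came from nonlinear regression; 4-10 independent assays in duplicate.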
On the technique in general: Calcium flux is commonly read through the fluorescence of an indicator in the cells.
Target sequence in this assay (P41586 whole entry): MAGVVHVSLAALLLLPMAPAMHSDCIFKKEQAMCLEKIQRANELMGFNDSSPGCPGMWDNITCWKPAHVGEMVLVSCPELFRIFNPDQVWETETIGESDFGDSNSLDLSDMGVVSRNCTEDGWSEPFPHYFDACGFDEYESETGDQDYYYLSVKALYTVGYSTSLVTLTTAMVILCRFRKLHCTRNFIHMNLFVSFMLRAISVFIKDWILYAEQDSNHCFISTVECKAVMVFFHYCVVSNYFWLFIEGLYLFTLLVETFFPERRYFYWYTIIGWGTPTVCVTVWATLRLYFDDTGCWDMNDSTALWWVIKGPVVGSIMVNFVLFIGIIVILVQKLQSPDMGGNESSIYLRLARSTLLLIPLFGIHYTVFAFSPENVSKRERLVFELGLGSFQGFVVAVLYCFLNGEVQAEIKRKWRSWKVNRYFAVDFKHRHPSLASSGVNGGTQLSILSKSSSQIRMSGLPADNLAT

Experiment [2] addresses T1, Pituitary adenylate cyclase-activating polypeptide type I receptor. Kind of experiment: Displacement of [125I]Ac-PACAP27 from human recombinant PAC1 receptor expressed in CHO cells by gamma- counter. Format: cell-based. On the technique in general: Loss of bound radioactivity is the signal in a displacement assay; it reports binding, not function.
Target sequence in this assay (P41586 whole entry): as above
The target is the same in experiment [3]. The experiment in a line: Agonist activity at human recombinant PAC1 receptor expressed in CHO cells assessed as PACAP38-induced calcium mobilization by FLIPR assay relative to PACAP38. The format is functional, cell-based. The gist of the method:
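CHO cells stably expressing recombinant human PAC1, plated 24 h before assay, loaded with fluo-4 AM for 60 min at 37 °C in the dark, then rinsed into HBSS for 15 min at 37 °C. Peptide was added 18 s into a 150 s read (ex 480/em 525 nm), at final concentrations of 1 × 10-12 to 1 × 10^-5 M. Response was normalised to 1 × 10^-5 M PACAP38 on each plate. EC50 and efficacy came from nonlinear regression; 4-10 independent assays in duplicate.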
Target sequence in this assay (P41586 21-468 limits assumed): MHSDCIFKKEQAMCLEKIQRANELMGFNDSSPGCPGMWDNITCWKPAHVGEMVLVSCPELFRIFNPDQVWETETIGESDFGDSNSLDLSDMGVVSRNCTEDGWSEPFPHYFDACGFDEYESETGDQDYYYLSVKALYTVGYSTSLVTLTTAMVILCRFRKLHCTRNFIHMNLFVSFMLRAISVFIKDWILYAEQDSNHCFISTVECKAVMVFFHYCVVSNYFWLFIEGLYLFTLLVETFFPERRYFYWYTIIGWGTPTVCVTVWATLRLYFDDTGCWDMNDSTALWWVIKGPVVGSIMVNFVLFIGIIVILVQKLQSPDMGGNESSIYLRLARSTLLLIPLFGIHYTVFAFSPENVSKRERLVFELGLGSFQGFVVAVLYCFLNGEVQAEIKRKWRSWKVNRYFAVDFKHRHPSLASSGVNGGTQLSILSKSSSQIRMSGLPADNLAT

In general, EC50 refers to the concentration at which the effect is half-maximal. As a reminder, the IC50 is the concentration at which inhibition is half-maximal. One may read the Emax as the greatest response seen or fitted, relative to the assay's reference. As for `CC[C@H](C)[C@H](NC(=O)CNC(=O)[C@H](CC(=O)O)NC(=O)[C@H](CO)NC(=O)[C@@H](N)Cc1cnc[nH]1)C(=O)N[C@@H](Cc1ccc(O)cc1)C(=O)N[C@H](C(=O)N[C@@H](CC(=O)O)C(=O)N[C@@H](CO)C(=O)N[C@@H](Cc1ccc(O)cc1)C(=O)N[C@@H](CO)C(=O)N[C@@H](CCCNC(=N)N)C(=O)N[C@@H](Cc1ccc(O)cc1)C(=O)N[C@@H](CCCNC(=N)N)C(=O)N[C@@H](CCCCN)C(=O)N[C@@H](CCC(N)=O)C(=O)N[C@@H](CCSC)C(=O)N[C@@H](C)C(=O)N[C@H](C(=O)N[C@@H](CCCCN)C(=O)N[C@@H](CCCCN)C(=O)N[C@@H](Cc1ccc(O)cc1)C(=O)N[C@@H](CC(C)C)C(=O)N[C@@H](C)C(=O)N[C@@H](C)C(=O)N[C@H](C(=O)N[C@@H](CC(C)C)C(=O)NCC(=O)N[C@@H](CCCCN)C(=O)N[C@@H](CCCNC(=N)N)C(=O)N[C@@H](Cc1ccc(O)cc1)C(=O)N[C@@H](CCCCN)C(=O)N[C@@H](CCC(N)=O)C(=O)N[C@@H](CCCNC(=N)N)C(=O)N[C@H](C(=O)N[C@@H](CCCCN)C(=O)N[C@@H](CC(N)=O)C(=O)N[C@@H](CCCCN)C(N)=O)C(C)C)C(C)C)C(C)C)[C@@H](C)O` (H-HSDGIYTDSYSRYRKQMAVKKYLAAVLGKRYKQRVKNK-NH2), in experiment [1], the EC50 was 2.7 nM. Also, the IC50 in experiment [2] was 6.7 nM. Moreover, the Emax in experiment [3] was determined as 99.4%.
The corresponding values for `CC[C@H](C)[C@H](NC(=O)CNC(=O)[C@H](CC(=O)O)NC(=O)[C@H](CO)NC(=O)[C@@H](N)Cc1cnc[nH]1)C(=O)N[C@@H](Cc1cccc2ccccc12)C(=O)N[C@H](C(=O)N[C@@H](CC(=O)O)C(=O)N[C@@H](CO)C(=O)N[C@@H](Cc1ccc(O)cc1)C(=O)N[C@@H](CO)C(=O)N[C@@H](CCCNC(=N)N)C(=O)N[C@@H](Cc1ccc(O)cc1)C(=O)N[C@@H](CCCNC(=N)N)C(=O)N[C@@H](CCCCN)C(=O)N[C@@H](CCC(N)=O)C(=O)N[C@@H](CCSC)C(=O)N[C@@H](C)C(=O)N[C@H](C(=O)N[C@@H](CCCCN)C(=O)N[C@@H](CCCCN)C(=O)N[C@@H](Cc1ccc(O)cc1)C(=O)N[C@@H](CC(C)C)C(=O)N[C@@H](C)C(=O)N[C@@H](C)C(=O)N[C@H](C(=O)N[C@@H](CC(C)C)C(=O)NCC(=O)N[C@@H](CCCCN)C(=O)N[C@@H](CCCNC(=N)N)C(=O)N[C@@H](Cc1ccc(O)cc1)C(=O)N[C@@H](CCCCN)C(=O)N[C@@H](CCC(N)=O)C(=O)N[C@@H](CCCNC(=N)N)C(=O)N[C@H](C(=O)N[C@@H](CCCCN)C(=O)N[C@@H](CC(N)=O)C(=O)N[C@@H](CCCCN)C(N)=O)C(C)C)C(C)C)C(C)C)[C@@H](C)O` (H-HSDGI[1Nal]TDSYSRYRKQMAVKKYLAAVLGKRYKQRVKNK-NH2) are 1.4 nM, 5 nM and 106%.
The matching figures for `CC[C@H](C)[C@H](NC(=O)CNC(=O)[C@H](CC(=O)O)NC(=O)[C@H](CO)NC(=O)[C@@H](N)Cc1cnc[nH]1)C(=O)N[C@@H](C)C(=O)N[C@H](C(=O)N[C@@H](CC(=O)O)C(=O)N[C@@H](CO)C(=O)N[C@@H](Cc1ccc(O)cc1)C(=O)N[C@@H](CO)C(=O)N[C@@H](CCCNC(=N)N)C(=O)N[C@@H](Cc1ccc(O)cc1)C(=O)N[C@@H](CCCNC(=N)N)C(=O)N[C@@H](CCCCN)C(=O)N[C@@H](CCC(N)=O)C(=O)N[C@@H](CCSC)C(=O)N[C@@H](C)C(=O)N[C@H](C(=O)N[C@@H](CCCCN)C(=O)N[C@@H](CCCCN)C(=O)N[C@@H](Cc1ccc(O)cc1)C(=O)N[C@@H](CC(C)C)C(=O)N[C@@H](C)C(=O)N[C@@H](C)C(=O)N[C@H](C(=O)N[C@@H](CC(C)C)C(N)=O)C(C)C)C(C)C)[C@@H](C)O`: 462 nM, 1330 nM and 65.3%.
`CC[C@H](C)[C@H](NC(=O)C(C)(C)NC(=O)[C@H](CC(=O)O)NC(=O)[C@H](CO)NC(=O)[C@@H](N)Cc1cnc[nH]1)C(=O)N[C@@H](Cc1ccccc1)C(=O)N[C@H](C(=O)N[C@@H](CC(=O)O)C(=O)N[C@@H](CO)C(=O)N[C@@H](Cc1ccc(O)cc1)C(=O)N[C@@H](CO)C(=O)N[C@@H](CCCNC(=N)N)C(=O)N[C@@H](Cc1ccc(O)cc1)C(=O)N[C@@H](CCCNC(=N)N)C(=O)N[C@@H](CCCCN)C(=O)N[C@@H](CCC(N)=O)C(=O)N[C@@H](CCSC)C(=O)N[C@@H](C)C(=O)N[C@H](C(=O)N[C@@H](CCCCN)C(=O)N[C@@H](CCCCN)C(=O)N[C@@H](Cc1ccc(O)cc1)C(=O)N[C@@H](CC(C)C)C(=O)N[C@@H](C)C(=O)N[C@@H](C)C(=O)N[C@H](C(=O)N[C@@H](CC(C)C)C(N)=O)C(C)C)C(C)C)[C@@H](C)O`: in experiment [1], the 50% effective concentration (EC50) was 49.4 nM. Further, the IC50 in experiment [2] stood at 51.4 nM. Further, the Emax in experiment [3] amounted to 90.2%.
For `CC[C@H](C)[C@H](NC(=O)CNC(=O)[C@H](CC(=O)O)NC(=O)[C@@H](CO)NC(=O)[C@@H](N)Cc1cnc[nH]1)C(=O)N[C@@H](Cc1ccccc1)C(=O)N[C@H](C(=O)N[C@@H](CC(=O)O)C(=O)N[C@@H](CO)C(=O)N[C@@H](Cc1ccc(O)cc1)C(=O)N[C@@H](CO)C(=O)N[C@@H](CCCNC(=N)N)C(=O)N[C@@H](Cc1ccc(O)cc1)C(=O)N[C@@H](CCCNC(=N)N)C(=O)N[C@@H](CCCCN)C(=O)N[C@@H](CCC(N)=O)C(=O)N[C@@H](CCSC)C(=O)N[C@@H](C)C(=O)N[C@H](C(=O)N[C@@H](CCCCN)C(=O)N[C@@H](CCCCN)C(=O)N[C@@H](Cc1ccc(O)cc1)C(=O)N[C@@H](CC(C)C)C(=O)N[C@@H](C)C(=O)N[C@@H](C)C(=O)N[C@H](C(=O)N[C@@H](CC(C)C)C(=O)NCC(=O)N[C@@H](CCCCN)C(=O)N[C@@H](CCCNC(=N)N)C(=O)N[C@@H](Cc1ccc(O)cc1)C(=O)N[C@@H](CCCCN)C(=O)N[C@@H](CCC(N)=O)C(=O)N[C@@H](CCCNC(=N)N)C(=O)N[C@H](C(=O)N[C@@H](CCCCN)C(=O)N[C@@H](CC(N)=O)C(=O)N[C@@H](CCCCN)C(N)=O)C(C)C)C(C)C)C(C)C)[C@@H](C)O`, the EC50 in experiment [1] was 4.1 nM. Moreover, the IC50 in experiment [2] turned out to be 6.6 nM. Also, in experiment [3], the Emax stood at 90.5%.
Regarding `CC[C@H](C)[C@H](NC(=O)CNC(=O)[C@H](CC(=O)O)NC(=O)[C@H](CO)NC(=O)[C@@H](N)Cc1cnc[nH]1)C(=O)N[C@@H](Cc1ccc(-c2ccccc2)cc1)C(=O)N[C@H](C(=O)N[C@@H](CC(=O)O)C(=O)N[C@@H](CO)C(=O)N[C@@H](Cc1ccc(O)cc1)C(=O)N[C@@H](CO)C(=O)N[C@@H](CCCNC(=N)N)C(=O)N[C@@H](Cc1ccc(O)cc1)C(=O)N[C@@H](CCCNC(=N)N)C(=O)N[C@@H](CCCCN)C(=O)N[C@@H](CCC(N)=O)C(=O)N[C@@H](CCSC)C(=O)N[C@@H](C)C(=O)N[C@H](C(=O)N[C@@H](CCCCN)C(=O)N[C@@H](CCCCN)C(=O)N[C@@H](Cc1ccc(O)cc1)C(=O)N[C@@H](CC(C)C)C(=O)N[C@@H](C)C(=O)N[C@@H](C)C(=O)N[C@H](C(=O)N[C@@H](CC(C)C)C(=O)NCC(=O)N[C@@H](CCCCN)C(=O)N[C@@H](CCCNC(=N)N)C(=O)N[C@@H](Cc1ccc(O)cc1)C(=O)N[C@@H](CCCCN)C(=O)N[C@@H](CCC(N)=O)C(=O)N[C@@H](CCCNC(=N)N)C(=O)N[C@H](C(=O)N[C@@H](CCCCN)C(=O)N[C@@H](CC(N)=O)C(=O)N[C@@H](CCCCN)C(N)=O)C(C)C)C(C)C)C(C)C)[C@@H](C)O` (H-HSDGI[Bip]TDSYSRYRKQMAVKKYLAAVLGKRYKQRVKNK-NH2), the EC50 in experiment [1] turned out to be 1.1 nM. Besides, in experiment [2], the IC50 was 5.4 nM. Moreover, the Emax in experiment [3] amounted to 105%.
`CC[C@H](C)[C@H](NC(=O)CNC(=O)[C@H](CC(=O)O)NC(=O)[C@@H]1CCCN1C(=O)[C@@H](N)Cc1cnc[nH]1)C(=O)N[C@@H](Cc1ccccc1)C(=O)N[C@H](C(=O)N[C@@H](CC(=O)O)C(=O)N[C@@H](CO)C(=O)N[C@@H](Cc1ccc(O)cc1)C(=O)N[C@@H](CO)C(=O)N[C@@H](CCCNC(=N)N)C(=O)N[C@@H](Cc1ccc(O)cc1)C(=O)N[C@@H](CCCNC(=N)N)C(=O)N[C@@H](CCCCN)C(=O)N[C@@H](CCC(N)=O)C(=O)N[C@@H](CCSC)C(=O)N[C@@H](C)C(=O)N[C@H](C(=O)N[C@@H](CCCCN)C(=O)N[C@@H](CCCCN)C(=O)N[C@@H](Cc1ccc(O)cc1)C(=O)N[C@@H](CC(C)C)C(=O)N[C@@H](C)C(=O)N[C@@H](C)C(=O)N[C@H](C(=O)N[C@@H](CC(C)C)C(N)=O)C(C)C)C(C)C)[C@@H](C)O`: in experiment [1], the EC50 came out at 7.4 nM. Further, in experiment [2], the IC50 came out at 7.8 nM. Moreover, the Emax in experiment [3] amounted to 94.2%.
The corresponding values for `CC[C@H](C)[C@H](NC(=O)CNC(=O)[C@H](CC(=O)O)NC(=O)[C@H](CO)NC(=O)[C@@H](N)Cc1cncn1C)C(=O)N[C@@H](Cc1ccccc1)C(=O)N[C@H](C(=O)N[C@@H](CC(=O)O)C(=O)N[C@@H](CO)C(=O)N[C@@H](Cc1ccc(O)cc1)C(=O)N[C@@H](CO)C(=O)N[C@@H](CCCNC(=N)N)C(=O)N[C@@H](Cc1ccc(O)cc1)C(=O)N[C@@H](CCCNC(=N)N)C(=O)N[C@@H](CCCCN)C(=O)N[C@@H](CCC(N)=O)C(=O)N[C@@H](CCSC)C(=O)N[C@@H](C)C(=O)N[C@H](C(=O)N[C@@H](CCCCN)C(=O)N[C@@H](CCCCN)C(=O)N[C@@H](Cc1ccc(O)cc1)C(=O)N[C@@H](CC(C)C)C(=O)N[C@@H](C)C(=O)N[C@@H](C)C(=O)N[C@H](C(=O)N[C@@H](CC(C)C)C(N)=O)C(C)C)C(C)C)[C@@H](C)O` are 52.5 nM, 15.6 nM and 96.9%.

These data come from ChEMBL document CHEMBL1138520, “Molecular and conformational determinants of pituitary adenylate cyclase-activating polypeptide (PACAP) for activation of the PAC1 receptor” (J Med Chem, 2009).
